Source: article PMC7449315 (Journal for Immunotherapy of Cancer, 2020)

Test system: advanced solid tumors
Assay: phase I trial: preliminary antitumor activity
Assay type: in vivo, human
Method in brief: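 Patients with advanced solid tumors received twice-daily oral doses in 28-day cycles. CT or MRI was done at baseline and within 7 days before day 1 of cycles 3, 5 and 7, then every three cycles. The investigator assessed objective response, best overall response, disease control and progression-free survival per RECIST 1.1. Binary endpoints used exact Clopper-Pearson 95% CI and PFS used Kaplan-Meier.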

SMILES: NS(=O)(=O)[C@H]1CC[C@](F)(CC[C@H]2c3ccccc3-c3cncn32)CC1 [M4112]
- best overall response stable disease, patients (9 of 15 patients): 60.0%
- median progression-free survival (15 patients): 3.7 months
- objective responses (15 patients): no objective responses
